{"source": "paper PMC12618243", "about": "(Nature Structural & Molecular Biology, 2025)", "key": {"OSH6 [1]": {"target": "T1, OSH6 (Saccharomyces cerevisiae, UniProt Q02201)", "T1 sequence (Q02201 1-448)": "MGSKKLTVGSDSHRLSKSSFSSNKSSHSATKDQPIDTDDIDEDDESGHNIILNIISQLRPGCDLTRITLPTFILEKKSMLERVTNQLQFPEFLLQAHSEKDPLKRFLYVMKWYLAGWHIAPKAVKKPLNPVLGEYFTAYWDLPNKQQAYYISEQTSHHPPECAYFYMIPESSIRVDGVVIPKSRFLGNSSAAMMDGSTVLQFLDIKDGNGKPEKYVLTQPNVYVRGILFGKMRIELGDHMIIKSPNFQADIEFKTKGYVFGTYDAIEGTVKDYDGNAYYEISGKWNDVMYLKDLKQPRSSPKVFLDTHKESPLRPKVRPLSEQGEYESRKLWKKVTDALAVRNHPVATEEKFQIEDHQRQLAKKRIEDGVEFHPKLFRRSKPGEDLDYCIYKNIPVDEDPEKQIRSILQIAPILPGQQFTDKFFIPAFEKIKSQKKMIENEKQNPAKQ", "assay": "ITC binding of IST2 peptides to OSH6", "parameters": "species or system S. cerevisiae", "conditions": "R750A peptide, Extended Data Fig. 7l"}, "OSH6 [2]": {"target": "T1, OSH6", "assay": "Pulldown of OSH6 by GST-tagged IST2 peptides", "format": "binding, S. cerevisiae", "in_short": "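GST-tagged IST2 peptides (OSH6-binding epitope, varying length) expressed in E. coli BL21 (0.3 mM IPTG at OD600 0.8, 25 °C, 2.5 h). Coated beads incubated with 5 µM (final) OSH6 plus BSA, 1 h, 4 °C. Beads washed without BSA, taken into SDS sample buffer.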"}, "cryo-EM structure [3]": {"target": "the molecule itself", "assay": "cryo-EM structure"}, "cryo-EM structure [4]": {"target": "the molecule itself", "assay": "cryo-EM structure", "remark": "listed apart in the source"}, "[5]": {"target": "T2, OSH6 purified from E. coli (S. cerevisiae, UniProt Q02201 1-448)", "T2 sequence": "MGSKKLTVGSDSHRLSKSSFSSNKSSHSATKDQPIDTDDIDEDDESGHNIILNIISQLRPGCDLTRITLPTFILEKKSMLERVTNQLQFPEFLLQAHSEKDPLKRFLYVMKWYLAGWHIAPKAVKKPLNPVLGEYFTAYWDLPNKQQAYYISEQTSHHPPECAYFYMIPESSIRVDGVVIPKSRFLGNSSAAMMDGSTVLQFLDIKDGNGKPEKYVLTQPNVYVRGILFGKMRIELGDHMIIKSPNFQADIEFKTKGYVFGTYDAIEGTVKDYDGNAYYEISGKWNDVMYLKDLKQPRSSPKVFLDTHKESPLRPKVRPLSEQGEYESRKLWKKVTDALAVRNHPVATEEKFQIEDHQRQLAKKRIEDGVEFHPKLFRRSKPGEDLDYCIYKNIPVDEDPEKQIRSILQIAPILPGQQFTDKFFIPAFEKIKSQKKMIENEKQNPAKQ", "assay": "pull-down"}, "OSH6 [6]": {"target": "T1, OSH6", "assay": "SEC coelution of IST2fl and OSH6", "format": "binding, S. cerevisiae"}, "[7]": {"system": "S. cerevisiae ist2;psd1-KO strain (AWY327)", "assay": "Yeast complementation", "format": "cell-based", "conditions": "2% galactose, 30 °C, 3–4 days"}, "[8]": {"conditions": "cited from earlier work"}, "MSP2N2": {"system": "MSP2N2", "assay": "SEC of OSH6 with scaffold protein MSP2N2 in absence of lipids", "format": "binding", "conditions": "no lipids, 1.2× molar excess MSP2N2, 30 min, performed once"}}, "note": "Where two headings read alike, the source gives them in different places."}
{"molecule": "Substitution of R750 to alanine: peptide encompassing residues 732-761 of IST2 carrying the mutation R750A (ITC) (VAGATLPETIPTSKNYYLAFDEDGKSIRDA; UniProt P38250 732-761, looked up, fragment R750A)", "values": [{"measurement": "Binding to OSH6 by ITC (in words)", "setting": "OSH6 [1]", "value": "severely compromise binding to OSH6"}, {"measurement": "OSH6 interaction in pulldown (in words)", "setting": "OSH6 [2]", "value": "severely compromise binding to OSH6"}]}
{"molecule": "full-length IST2 (natural protein) MSQTITSLDPNCVIVFNKTSSANEKSLNVEFKRLNIHSIIEPGHDLQTSYAFIRIHQDNAKPLFSFLQNLDFIESIIPYHDTELSDDLHKLISISKSKILEAPKQYELYNLSNLTNNPKQSLYFAFLQNYIKWLIPFSFFGLSIRFLSNFTYEFNSTYSLFAILWTLSFTAFWLYKYEPFWSDRLSKYSSFSTIEFLQDKQKAQKKASSVIMLKKCCFIPVALLFGAILLSFQLYCFALEIFIKQIYNGPMISILSFLPTILICTFTPVLTVIYNKYFVEPMTKWENHSSVVNAKKSKEAKNFVIIFLSSYVPLLITLFLYLPMGHLLTAEIRTKVFNAFSILARLPTHDSDFIIDTKRYEDQFFYFIVINQLIQFSMENFVPSLVSIAQQKINGPNPNFVKAESEIGKAQLSSSDMKIWSKVKSYQTDPWGATFDLDANFKKLLLQFGYLVMFSTIWPLAPFICLIVNLIVYQVDLRKAVLYSKPEYFPFPIYDKPSSVSNTQKLTVGLWNSVLVMFSILGCVITATLTYMYQSCNIPGVGAHTSIHTNKAWYLANPINHSWINIVLYAVFIEHVSVAIFFLFSSILKSSHDDVANGIVPKHVVNVQNPPKQEVFEKIPSPEFNSNNEKELVQRKGSANEKLHQELGEKQPASSANGYEAHAATHANNDPSSLSSASSPSLSSSSSSSKTGVVKAVDNDTAGSAGKKPLATESTEKRNSLVKVPTVGSYGVAGATLPETIPTSKNYYLRFDEDGKSIRDAKSSAESSNATNNNTLGTESKLLPDGDAVDALSRKIDQIPKIAVTGGENNENTQAKDDAATKTPLIKDANIKPVVNAAVNDNQSKVSVATEQTKKTEVSTKNGPSRSISTKETKDSARPSNNNTTTTTTTDATQPHHHHHHHRHRDAGVKNVTNNSKTTESSSSSSAAKEKPKHKKGLLHKLKKKL", "values": [{"measurement": "stoichiometry N", "setting": "cryo-EM structure [3]", "value": 2}]}
{"molecule": "IST2 containing residues 1-716 (domain or fragment) MSQTITSLDPNCVIVFNKTSSANEKSLNVEFKRLNIHSIIEPGHDLQTSYAFIRIHQDNAKPLFSFLQNLDFIESIIPYHDTELSDDLHKLISISKSKILEAPKQYELYNLSNLTNNPKQSLYFAFLQNYIKWLIPFSFFGLSIRFLSNFTYEFNSTYSLFAILWTLSFTAFWLYKYEPFWSDRLSKYSSFSTIEFLQDKQKAQKKASSVIMLKKCCFIPVALLFGAILLSFQLYCFALEIFIKQIYNGPMISILSFLPTILICTFTPVLTVIYNKYFVEPMTKWENHSSVVNAKKSKEAKNFVIIFLSSYVPLLITLFLYLPMGHLLTAEIRTKVFNAFSILARLPTHDSDFIIDTKRYEDQFFYFIVINQLIQFSMENFVPSLVSIAQQKINGPNPNFVKAESEIGKAQLSSSDMKIWSKVKSYQTDPWGATFDLDANFKKLLLQFGYLVMFSTIWPLAPFICLIVNLIVYQVDLRKAVLYSKPEYFPFPIYDKPSSVSNTQKLTVGLWNSVLVMFSILGCVITATLTYMYQSCNIPGVGAHTSIHTNKAWYLANPINHSWINIVLYAVFIEHVSVAIFFLFSSILKSSHDDVANGIVPKHVVNVQNPPKQEVFEKIPSPEFNSNNEKELVQRKGSANEKLHQELGEKQPASSANGYEAHAATHANNDPSSLSSASSPSLSSSSSSSKTGVVKAVDNDTAGSAGKKPLATESTE", "values": [{"measurement": "stoichiometry N", "setting": "cryo-EM structure [4]", "value": 2}]}
{"molecule": "VAGATLPETIPTSKNYYLRFDEDGKSIR", "note": "[GST fusion of the IST2 peptide encompassing residues 732-759]", "values": [{"measurement": "binding result", "setting": "[5]", "value": "binds"}]}
{"molecule": "IST2: full-length wild-type IST2, 946 residues, S. cerevisiae (protein, left off: SBP, N-terminal, state not stated | myc, N-terminal, state not stated) MSQTITSLDPNCVIVFNKTSSANEKSLNVEFKRLNIHSIIEPGHDLQTSYAFIRIHQDNAKPLFSFLQNLDFIESIIPYHDTELSDDLHKLISISKSKILEAPKQYELYNLSNLTNNPKQSLYFAFLQNYIKWLIPFSFFGLSIRFLSNFTYEFNSTYSLFAILWTLSFTAFWLYKYEPFWSDRLSKYSSFSTIEFLQDKQKAQKKASSVIMLKKCCFIPVALLFGAILLSFQLYCFALEIFIKQIYNGPMISILSFLPTILICTFTPVLTVIYNKYFVEPMTKWENHSSVVNAKKSKEAKNFVIIFLSSYVPLLITLFLYLPMGHLLTAEIRTKVFNAFSILARLPTHDSDFIIDTKRYEDQFFYFIVINQLIQFSMENFVPSLVSIAQQKINGPNPNFVKAESEIGKAQLSSSDMKIWSKVKSYQTDPWGATFDLDANFKKLLLQFGYLVMFSTIWPLAPFICLIVNLIVYQVDLRKAVLYSKPEYFPFPIYDKPSSVSNTQKLTVGLWNSVLVMFSILGCVITATLTYMYQSCNIPGVGAHTSIHTNKAWYLANPINHSWINIVLYAVFIEHVSVAIFFLFSSILKSSHDDVANGIVPKHVVNVQNPPKQEVFEKIPSPEFNSNNEKELVQRKGSANEKLHQELGEKQPASSANGYEAHAATHANNDPSSLSSASSPSLSSSSSSSKTGVVKAVDNDTAGSAGKKPLATESTEKRNSLVKVPTVGSYGVAGATLPETIPTSKNYYLRFDEDGKSIRDAKSSAESSNATNNNTLGTESKLLPDGDAVDALSRKIDQIPKIAVTGGENNENTQAKDDAATKTPLIKDANIKPVVNAAVNDNQSKVSVATEQTKKTEVSTKNGPSRSISTKETKDSARPSNNNTTTTTTTDATQPHHHHHHHRHRDAGVKNVTNNSKTTESSSSSSAAKEKPKHKKGLLHKLKKKL", "values": [{"measurement": "Coelution as a complex on SEC (in words)", "setting": "OSH6 [6]", "value": "coelute as a complex on size-exclusion chromatography"}, {"measurement": "Growth complementation (in words)", "setting": "[7]", "value": "growth deficit can be alleviated"}, {"measurement": "Scrambling activity, previous publication (in words)", "setting": "[8]", "value": "refuting scrambling activity"}]}
{"molecule": "OSH6: soluble lipid transfer protein, PS–PtdIns4P exchanger of S. cerevisiae (protein, left off: GST, N-terminal, cleaved) MGSKKLTVGSDSHRLSKSSFSSNKSSHSATKDQPIDTDDIDEDDESGHNIILNIISQLRPGCDLTRITLPTFILEKKSMLERVTNQLQFPEFLLQAHSEKDPLKRFLYVMKWYLAGWHIAPKAVKKPLNPVLGEYFTAYWDLPNKQQAYYISEQTSHHPPECAYFYMIPESSIRVDGVVIPKSRFLGNSSAAMMDGSTVLQFLDIKDGNGKPEKYVLTQPNVYVRGILFGKMRIELGDHMIIKSPNFQADIEFKTKGYVFGTYDAIEGTVKDYDGNAYYEISGKWNDVMYLKDLKQPRSSPKVFLDTHKESPLRPKVRPLSEQGEYESRKLWKKVTDALAVRNHPVATEEKFQIEDHQRQLAKKRIEDGVEFHPKLFRRSKPGEDLDYCIYKNIPVDEDPEKQIRSILQIAPILPGQQFTDKFFIPAFEKIKSQKKMIENEKQNPAKQ", "values": [{"measurement": "Interaction with isolated scaffold protein (in words)", "setting": "MSP2N2", "value": "nor did we detect interactions with the isolated scaffold protein"}]}
